ChEMBL document CHEMBL1124154, “Polycyclic aryl- and heteroarylpiperazinyl imides as 5-HT1A receptor ligands and potential anxiolytic agents: synthesis and structure-activity relationship studies” (J Med Chem, 1988)

How the values were obtained:
[1] = target: T1, 5-hydroxytryptamine receptor 1A (Rattus norvegicus) (UniProt P19327); experiment: In vitro inhibition of [3H]-8-hydroxy-2-(di-n-propylamino)tetralin binding to 5-hydroxytryptamine 1A receptor from rat hippocampal tissue at 1 uM; details: Hippocampus
T1 sequence (whole entry): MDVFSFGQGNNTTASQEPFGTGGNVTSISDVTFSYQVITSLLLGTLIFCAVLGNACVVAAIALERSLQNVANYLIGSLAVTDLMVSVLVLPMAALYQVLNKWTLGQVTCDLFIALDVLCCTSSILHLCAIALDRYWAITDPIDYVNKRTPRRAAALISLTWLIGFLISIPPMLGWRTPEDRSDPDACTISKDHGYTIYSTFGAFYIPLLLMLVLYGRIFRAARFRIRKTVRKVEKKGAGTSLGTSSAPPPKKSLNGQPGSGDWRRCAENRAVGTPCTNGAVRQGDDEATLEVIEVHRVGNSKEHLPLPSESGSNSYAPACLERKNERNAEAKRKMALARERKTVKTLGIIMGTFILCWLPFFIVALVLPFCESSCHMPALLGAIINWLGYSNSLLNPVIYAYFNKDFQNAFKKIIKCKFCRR

[2] = target: D(2) dopamine receptor (Rattus norvegicus) (UniProt P61169); experiment: In vitro inhibition of [3H]spiperone binding to dopamine receptor D2 from rat brain limbic tissue at 1 uM; format: tissue-based; details: Limbic system
Rattus norvegicus = species: Rattus norvegicus; experiment: Concentration required to produce 50% block in avoidance responding in conditioned avoidance response test in rat; format: functional
Summary of the method: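 Trained rats in shelf-jump and/or discrete-trial conditioned avoidance paradigms. Drug given ip or po to at least five rats per dose, with a control session before each drug run. Trials without avoidance (avoidance block) were counted per dose as a percentage of total trials, with control set at 100%. AB50 was taken from a least-squares dose-effect regression line.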

[3] = target: T2, 5-hydroxytryptamine receptor 1A (Rattus norvegicus, UniProt P19327); experiment: In vitro inhibition of [3H]-8-hydroxy-2-(di-n-propylamino)tetralin binding to 5-hydroxytryptamine 1A receptor from rat hippocampal tissue.
T2 sequence (P19327 whole entry): T1 sequence (whole entry)

D(2) dopamine receptor = D(2) dopamine receptor (Rattus norvegicus, UniProt P61169); experiment: In vitro inhibition of [3H]spiperone binding to Dopamine receptor D2 from rat brain limbic tissue; format: tissue-based, Limbic system
Summary of the method: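 Limbic tissue (nucleus accumbens, septum, olfactory tubercle) from Sprague-Dawley rats, washed membranes at 0.2-0.3 mg protein. Incubated with 0.3 nM [3H]spiroperidol and a range of drug concentrations, 10 min at 37 °C, in Tris buffer pH 7.1 with NaCl, KCl, CaCl2, ascorbate and pargyline. Filtered through GF/B and counted by scintillation. Nonspecific binding defined with 1 μM (+)-butaclamol.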

[4] = Partition coefficient (logP); format: physicochemical; details: octanol/water
[5] = Ratio of ED50 stereotyped behavior in mice; format: functional

D(2) dopamine receptor, sequence (P61169 whole entry): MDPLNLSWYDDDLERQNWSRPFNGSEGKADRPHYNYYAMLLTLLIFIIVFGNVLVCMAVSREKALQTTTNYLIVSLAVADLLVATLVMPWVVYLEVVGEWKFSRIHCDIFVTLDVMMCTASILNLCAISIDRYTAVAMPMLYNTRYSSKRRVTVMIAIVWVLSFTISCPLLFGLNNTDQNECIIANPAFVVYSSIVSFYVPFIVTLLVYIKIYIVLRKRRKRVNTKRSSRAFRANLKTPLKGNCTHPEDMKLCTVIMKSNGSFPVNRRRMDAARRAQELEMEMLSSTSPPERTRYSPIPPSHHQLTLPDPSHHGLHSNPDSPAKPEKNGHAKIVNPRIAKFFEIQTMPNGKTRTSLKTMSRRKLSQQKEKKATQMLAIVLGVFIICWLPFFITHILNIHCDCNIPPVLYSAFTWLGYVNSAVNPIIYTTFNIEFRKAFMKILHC
D(2) dopamine receptor (Rattus norvegicus), sequence (P61169 whole entry): as above

Row | inhibition [1] [%] | inhibition [2] [%] | Ki [3] [nM] | Ki (D(2) dopamine receptor) [nM] | logP [4] | Structure (SMILES) | AB50 (Rattus norvegicus) [mg/kg] | Ratio [5]
1 | 40 | 31 | – | – | – | Cl.O=C1C2C3C=CC(C4C=CC43)C2C(=O)N1CCCCN1CCN(c2ccc(C(F)(F)F)cn2)CC1 (stereo unspecified) | >40 | –
2 | – | 99 | 57 | – | – | Cl.O=C1C2C3C=CC(C4CCC34)C2C(=O)N1CCCCN1CCN(c2cccc(C(F)(F)F)c2)CC1 (stereo unspecified) | 40 | –
3 | 35 | 0 | – | – | – | O=C1C2C3CS(=O)(=O)CC3C2C(=O)N1CCCCN1CCN(c2cncc(Cl)n2)CC1 (stereo unspecified) | 40 | –
4 | 0 | 0 | – | – | – | Cl.O=C1C2C3C=CC(C4CC34)C2C(=O)N1CCCCc1ccncc1 (stereo unspecified) | >40 | –
5 | 23 | – | – | – | – | O=C1N(CCCCN2CCN(c3cncc(Cl)n3)CC2)C(=O)C23C4CCC(C4)C12C1CCC3C1 (stereo unspecified) | 40 | –
6 | – | – | – | 968 | – | CC(C)=C1C2C=CC1C1C(=O)N(CCCCN3CCN(c4cncc(Cl)n4)CC3)C(=O)C21 (stereo unspecified) | 40 | –
7 | – | – | 38 | 488 | 1.73 | Cl.O=C1C2C3C=CC(C4CC34)C2C(=O)N1CCCCN1CCN(c2ncccn2)CC1 (stereo unspecified) | 40 | –
8 | – | 63 | – | – | – | Cl.O=C1N(CCCCN2CCN(c3ncccn3)CC2)C(=O)C23C4CCC(C4)C12C1CCC3C1 (stereo unspecified) | 40 | –
9 | 74 | 1 | – | – | – | O=C1C2C3C=CC(C3)C2C(=O)N1CCCCN1CCN(c2cncc(Cl)n2)CC1 (stereo unspecified) | 40 | –
10 | – | – | 9 | – | – | O=C1[C@@H]2[C@H]3CC[C@H](C3)[C@@H]2C(=O)N1CCCCN1CCN(c2ncccn2)CC1 [TANDOSPIRONE] | 28 | –
11 | – | – | – | – | – | O=C1C2C3C=CC(CCCC3)C2C(=O)N1CCCCN1CCN(c2cncc(Cl)n2)CC1 (stereo unspecified) | 25 | –
12 | – | 48 | 37 | – | – | O=C1C2C3C=CC(C3)C2C(=O)N1CCCCN1CCN(c2nccnc2Cl)CC1 (stereo unspecified) | 40 | –
13 | – | – | 42 | 248 | 1.36 | O=C1C2C3C=CC(C3)C2C(=O)N1CCCCN1CCN(c2ncccn2)CC1 (stereo unspecified) | 5 | –
14 | – | 87 | 19 | – | – | O=C1C2C3C=CC(C4CCC34)C2C(=O)N1CCCCN1CCN(c2cccc(Cl)c2)CC1 (stereo unspecified) | 40 | –
15 | – | 74 | 5 | – | – | Cl.O=C1C2C3CCCC(CC3)C2C(=O)N1CCCCN1CCN(c2ncccn2)CC1 (stereo unspecified) | 40 | –
16 | – | – | – | 1920 | – | O=C1C2C3C=CC(C4CCC34)C2C(=O)N1CCCCN1CCN(c2ccc(Cl)nn2)CC1 (stereo unspecified) | >40 | –
17 | – | 53 | – | – | – | Cl.O=C1N(CCCCN2CCN(c3ncccn3)CC2)C(=O)C23C4C=CC(C4)C12C1C=CC3C1 (stereo unspecified) | 40 | –
18 | 55 | 40 | – | – | – | Cl.O=C1C2C3C=CC(C4CC34)C2C(=O)N1CCCCN1CCN(c2ccc(C(F)(F)F)cn2)CC1 (stereo unspecified) | 40 | –
19 | 46 | 13 | – | – | – | Cl.O=C1C2C3C=CC(C4C=CC43)C2C(=O)N1CCCCN1CCN(c2cnccn2)CC1 (stereo unspecified) | 40 | –
20 | – | 53 | – | – | 1.94 | Cl.O=C1C2C3C=CC(CCC3)C2C(=O)N1CCCCN1CCN(c2ncccn2)CC1 (stereo unspecified) | 40 | –
21 | 72 | 49 | – | – | – | O=C1C2C3CCC(C4CC43)C2C(=O)N1CCCCN1CCN(c2cncc(Cl)n2)CC1 (stereo unspecified) | 40 | –
22 | – | – | 190 | – | – | O=C1C2C3C=CC(C4CCC34)C2C(=O)N1CCCCN1CCN(c2cncc(Cl)n2)CC1 (stereo unspecified) | 40 | –
23 | – | 43 | – | – | – | O=C1C2C3C=CC(CCC3)C2C(=O)N1CCCCN1CCN(c2cncc(Cl)n2)CC1 (stereo unspecified) | 68 | –
24 | – | – | 51 | – | – | O=C1C2C3CCC(C4CCC43)C2C(=O)N1CCCCN1CCN(c2cncc(Cl)n2)CC1 (stereo unspecified) | >40 | –

Row | inhibition [1] [%] | inhibition [2] [%] | Ki [3] [nM] | Ki (D(2) dopamine receptor) [nM] | logP [4] | Structure (SMILES) | AB50 (Rattus norvegicus) [mg/kg] | Ratio [5]
25 | – | – | – | – | – | O=C1C2C3C=CC(C4CC34)C2C(=O)N1CCCCN1CCN(c2cncc(Cl)n2)CC1 (stereo unspecified) | 40 | –
26 | – | 3 | 41 | – | – | O=C1C2C3C=CC(C4C=CC43)C2C(=O)N1CCCCN1CCN(c2cccc(Cl)c2)CC1 (stereo unspecified) | >40 | –
27 | 0 | 6 | – | – | – | Cl.O=C1C2C3C=CC(CCC3)C2C(=O)N1CCCCc1ccncc1 (stereo unspecified) | 40 | –
28 | – | 59 | – | – | 1.79 | Cl.O=C1C2C3C=CC(C4C=CC43)C2C(=O)N1CCCCN1CCN(c2ncccn2)CC1 (stereo unspecified) | 13 | 7.6
29 | – | 100 | 14 | – | – | O=C1C2C3C=CC(C4CC34)C2C(=O)N1CCCCN1CCN(c2cccc(Cl)c2)CC1 (stereo unspecified) | 40 | –
30 | – | – | – | 374 | – | O=C1C2CCCCC2C(=O)N1CCCCN1CCN(c2ncccn2)CC1 (stereo unspecified) | 6 | –
31 | 100 | 100 | 1.3 | – | – | COc1ccccc1N1CCN(CCCCN2C(=O)C3C4C=CC(C5C=CC54)C3C2=O)CC1.Cl (stereo unspecified) | 19 | –
32 | – | 50 | – | – | – | O=C1C2C3C=CC(C4C=CC43)C2C(=O)N1CCCCN1CCN(c2cncc(Cl)n2)CC1 (stereo unspecified) | 40 | –
33 | 8 | 21 | – | – | – | O=C1C2C3C=CC(C4CC34)C2C(=O)N1CCCCC1CCN(c2cncc(Cl)n2)CC1 (stereo unspecified) | 40 | –
34 | 28 | 0 | – | – | – | O=C1C2C3CS(=O)(=O)CC3C2C(=O)N1CCCCN1CCN(c2nccnc2Cl)CC1 (stereo unspecified) | 40 | –
35 | – | 49 | 162 | – | – | O=C1C2C3CCCC(CC3)C2C(=O)N1CCCCN1CCN(c2cncc(Cl)n2)CC1 (stereo unspecified) | >40 | –
36 | – | 97 | 17 | – | – | Cl.O=C1C2C3CCCC(CC3)C2C(=O)N1CCCCN1CCN(c2cccc(C(F)(F)F)c2)CC1 (stereo unspecified) | >40 | –
37 | – | 19 | – | – | – | O=C1C2C3C=CC(C3)C2C(=O)N1CCCCN1CCN(c2ccc(Cl)nn2)CC1 (stereo unspecified) | 40 | –
38 | – | – | – | – | 1.83 | Cl.O=C1C2C3CCC(C4CC43)C2C(=O)N1CCCCN1CCN(c2ncccn2)CC1 (stereo unspecified) | 34 | –
39 | 71 | 33 | – | – | – | Cl.O=C1C2C3CCCC(CC3)C2C(=O)N1CCCCN1CCN(c2ccc(C(F)(F)F)cn2)CC1 (stereo unspecified) | >40 | –
40 | – | – | 1.3 | – | 2.02 | Cl.O=C1C2C3C=CC(C4CCC34)C2C(=O)N1CCCCN1CCN(c2ncccn2)CC1 (stereo unspecified) | 47 | –
41 | – | 75 | 26 | – | – | O=C1C2C3CCC(C4CC43)C2C(=O)N1CCCCN1CCN(c2nccnc2Cl)CC1 (stereo unspecified) | 61 | –
42 | 44 | 0 | – | – | – | Cl.O=C1C2C3CS(=O)(=O)CC3C2C(=O)N1CCCCN1CCN(c2ncccn2)CC1 (stereo unspecified) | >40 | –
43 | 47 | 39 | – | – | – | Cl.Cn1nnnc1N1CCN(CCCCN2C(=O)C3C4C=CC(C5CCC45)C3C2=O)CC1 (stereo unspecified) | 40 | –
44 | – | – | – | 2330 | – | O=C1C2C3C=CC(C4CC34)C2C(=O)N1CCCCN1CCN(c2ccc(Cl)nn2)CC1 (stereo unspecified) | 40 | –
45 | 98 | – | – | – | – | O=C1N(CCCCN2CCN(c3cncc(Cl)n3)CC2)C(=O)C23C4C=CC(C4)C12C1C=CC3C1 (stereo unspecified) | >40 | –
46 | – | 96 | 25 | – | – | Cl.O=C1C2C3C=CC(C4C=CC43)C2C(=O)N1CCCCN1CCN(c2cccc(C(F)(F)F)c2)CC1 (stereo unspecified) | 40 | –
47 | – | 14 | 129 | – | – | Cl.O=C1N(CCCCN2CCN(c3cnccn3)CC2)C(=O)C23C4C=CC(C4)C12C1C=CC3C1 (stereo unspecified) | 40 | –
48 | – | – | 1 | 53 | 2.09 | Cl.O=C1C2C3CCC(C4CCC43)C2C(=O)N1CCCCN1CCN(c2ncccn2)CC1 (stereo unspecified) | 40 | –

Row | Structure (SMILES) | inhibition [1] [%] | inhibition [2] [%] | Ki [3] [nM] | Ki (D(2) dopamine receptor) [nM] | logP [4] | AB50 (Rattus norvegicus) [mg/kg] | Ratio [5]
49 | Cl.O=C1C2C3CCC(C4CC43)C2C(=O)N1CCCCN1CCN(c2cccc(C(F)(F)F)c2)CC1 (stereo unspecified) | – | 92 | 20 | – | – | >40 | –
50 | Cl.O=C1C2C3C=CC(C4CC34)C2C(=O)N1CCCCN1CCN(c2cccc(C(F)(F)F)c2)CC1 (stereo unspecified) | – | 91 | 26 | – | – | 44 | –
